Tests used:
Format in all cases: functional, cell-based
[1] = tested on: HeLa; assay: Antiproliferative activity against human HeLa cells after 48 hrs by MTT assay
Summary of the method: (§1)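 Cells seeded in 96-well plates and exposed to compounds for 48 h at 37 °C, 5% CO2. MTT (0.5 mg/mL) then added for 4 h. Supernatant removed, formazan dissolved in DMSO, and OD read at 570 nm. Cisplatin served as positive control.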

[2] = tested on: SGC-7901; assay: Antiproliferative activity against human SGC7901 cells after 48 hrs by MTT assay; conditions: SGC-7901, 48 h; summary of the method: as §1
[3] = tested on: Raji; assay: Antiproliferative activity against human Raji cells after 48 hrs by MTT assay
Summary of the method: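 Human B-lymphoma Raji line kept in RPMI-1640 with 10% FBS and 100 U/mL penicillin at 37 °C, 5% CO2, humidified. Cells were plated in 96 wells and treated with compounds for 48 h. MTT (0.5 mg/mL) was added for 4 h, then formazan was taken up in DMSO after supernatant removal and read at 570 nm. Cisplatin served as positive control.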

[4] = tested on: A549; assay: Antiproliferative activity against human A549 cells after 48 hrs by MTT assay; conditions: A549, 48 h; summary of the method: as §1

Row | SMILES | IC50 [1] [µM] | IC50 [2] [µM] | IC50 [3] [µM] | IC50 [4] [µM]
1 | CCOC(=O)[C@]1(C)CCC[C@@]2(C)[C@@H]3CC[C@@]4(C)C[C@]3(CC[C@@H]21)[C@@H]1CN(c2ccc(Br)cc2)N=C14 | > 50 | > 50 | > 50 | > 50
2 | CCOC(=O)[C@]1(C)CCC[C@@]2(C)[C@@H]3CC[C@@]4(C)C[C@]3(CC[C@@H]21)[C@@H]1CN(c2ccccc2C)N=C14 | > 50 | > 50 | 19.9 | > 50
3 | CCOC(=O)[C@]1(C)CCC[C@@]2(C)[C@@H]3CC[C@@]4(C)C[C@]3(CC[C@@H]21)[C@@H]1CN(c2cccc(C)c2)N=C14 | > 50 | > 50 | > 50 | > 50
4 | CCOC(=O)[C@]1(C)CCC[C@@]2(C)[C@@H]3CC[C@@]4(C)C[C@]3(CC[C@@H]21)[C@@H]1CN(c2ccc(OC)cc2)N=C14 | 31.2 | 34 | 12.2 | 17.8
5 | CCOC(=O)[C@]1(C)CCC[C@@]2(C)[C@@H]3CC[C@@]4(C)C[C@]3(CC[C@@H]21)[C@@H]1CN(c2cccc([N+](=O)[O-])c2)N=C14 | > 50 | > 50 | > 50 | > 50
6 | CCOC(=O)[C@]1(C)CCC[C@@]2(C)[C@@H]3CC[C@@]4(C)C[C@]3(CC[C@@H]21)[C@@H]1CN(c2ccc(F)cc2F)N=C14 | > 50 | > 50 | 13.5 | > 50
7 | CCOC(=O)[C@]1(C)CCC[C@@]2(C)[C@@H]3CC[C@@]4(C)C[C@]3(CC[C@@H]21)[C@@H]1CN(c2cc(F)ccc2F)N=C14 | > 50 | > 50 | 27.4 | 20.2
8 | CCOC(=O)[C@]1(C)CCC[C@@]2(C)[C@@H]3CC[C@@]4(C)C[C@]3(CC[C@@H]21)[C@@H]1CN(c2cccc(Cl)c2Cl)N=C14 | > 50 | > 50 | 22.1 | > 50
9 | CCOC(=O)[C@]1(C)CCC[C@@]2(C)[C@@H]3CC[C@@]4(C)C[C@]3(CC[C@@H]21)[C@@H]1CN(c2c(Cl)cccc2Cl)N=C14 | > 50 | > 50 | > 50 | 11.6
10 | CCOC(=O)[C@]1(C)CCC[C@@]2(C)[C@@H]3CC[C@@]4(C)C[C@]3(CC[C@@H]21)[C@@H]1CN(c2ccc(Cl)c(Cl)c2)N=C14 | > 50 | > 50 | > 50 | > 50
11 | CCOC(=O)[C@]1(C)CCC[C@@]2(C)[C@@H]3CC[C@@]4(C)C[C@]3(CC[C@@H]21)[C@@H]1CN(c2cc(C)ccc2C)N=C14 | 30.3 | 22.5 | 12.6 | > 50
12 | CCOC(=O)[C@]1(C)CCC[C@@]2(C)[C@@H]3CC[C@@]4(C)C[C@]3(CC[C@@H]21)[C@@H]1CN(c2cc(C)cc(C)c2)N=C14 | > 50 | > 50 | > 50 | > 50
13 | CCOC(=O)[C@]1(C)CCC[C@@]2(C)[C@@H]3CC[C@@]4(C)C[C@]3(CC[C@@H]21)[C@@H]1CN(c2ccccc2)N=C14 | > 50 | > 50 | 14 | 28.3
14 | CCOC(=O)[C@]1(C)CCC[C@@]2(C)[C@@H]3CC[C@@]4(C)C[C@]3(CC[C@@H]21)[C@@H]1CN(c2ccccc2F)N=C14 | > 50 | 34.7 | 17.2 | 32.6
15 | CCOC(=O)[C@]1(C)CCC[C@@]2(C)[C@@H]3CC[C@@]4(C)C[C@]3(CC[C@@H]21)[C@@H]1CN(c2cccc(F)c2)N=C14 | > 50 | > 50 | 29.1 | > 50
16 | CCOC(=O)[C@]1(C)CCC[C@@]2(C)[C@@H]3CC[C@@]4(C)C[C@]3(CC[C@@H]21)[C@@H]1CN(c2ccccc2Cl)N=C14 | > 50 | > 50 | > 50 | > 50
17 | CCOC(=O)[C@]1(C)CCC[C@@]2(C)[C@@H]3CC[C@@]4(C)C[C@]3(CC[C@@H]21)[C@@H]1CN(c2ccc(Cl)cc2)N=C14 | > 50 | > 50 | > 50 | > 50
18 | CCOC(=O)[C@]1(C)CCC[C@@]2(C)[C@@H]3CC[C@@]4(C)C[C@]3(CC[C@@H]21)[C@@H]1CN(c2cccc(Br)c2)N=C14 | > 50 | > 50 | 25.1 | > 50
19 | CCOC(=O)[C@]1(C)CCC[C@@]2(C)[C@@H]3CC[C@@]4(C)C[C@]3(CC[C@@H]21)[C@@H]1CN(c2ccc([N+](=O)[O-])cc2)N=C14 | > 50 | > 50 | > 50 | > 50

Continued, values first:

Row | IC50 [1] [µM] | IC50 [2] [µM] | IC50 [3] [µM] | IC50 [4] [µM] | SMILES
20 | > 50 | > 50 | 22.9 | > 50 | CCOC(=O)[C@]1(C)CCC[C@@]2(C)[C@@H]3CC[C@@]4(C)C[C@]3(CC[C@@H]21)[C@@H]1CN(c2ccc(Cl)cc2Cl)N=C14
21 | > 50 | > 50 | 25.6 | > 50 | CCOC(=O)[C@]1(C)CCC[C@@]2(C)[C@@H]3CC[C@@]4(C)C[C@]3(CC[C@@H]21)[C@@H]1CN(c2cc(Cl)ccc2Cl)N=C14
22 | 24.6 | > 50 | > 50 | > 50 | CCOC(=O)[C@]1(C)CCC[C@@]2(C)[C@@H]3CC[C@@]4(C)C[C@]3(CC[C@@H]21)[C@@H]1CN(c2cc(Cl)cc(Cl)c2)N=C14
23 | 42.5 | 17.6 | 11.4 | 25.4 | CCOC(=O)[C@]1(C)CCC[C@@]2(C)[C@@H]3CC[C@@]4(C)C[C@]3(CC[C@@H]21)c1cnn(-c2ccccc2)c14
24 | > 50 | 8.44 | 13.8 | 35.3 | CCOC(=O)[C@]1(C)CCC[C@@]2(C)[C@@H]3CC[C@@]4(C)C[C@]3(CC[C@@H]21)c1cnn(-c2ccc(Cl)cc2)c14
25 | > 50 | 15.6 | 14.3 | 42.3 | CCOC(=O)[C@]1(C)CCC[C@@]2(C)[C@@H]3CC[C@@]4(C)C[C@]3(CC[C@@H]21)c1cnn(-c2ccccc2[N+](=O)[O-])c14
26 | > 50 | > 50 | 11.7 | > 50 | CCOC(=O)[C@]1(C)CCC[C@@]2(C)[C@@H]3CC[C@@]4(C)C[C@]3(CC[C@@H]21)c1cnn(-c2cc(Cl)ccc2Cl)c14
27 | > 50 | > 50 | 17.1 | > 50 | CCOC(=O)[C@]1(C)CCC[C@@]2(C)[C@@H]3CC[C@@]4(C)C[C@]3(CC[C@@H]21)c1cnn(-c2ccc(Cl)c(Cl)c2)c14
28 | > 50 | > 50 | 15.8 | > 50 | CCOC(=O)[C@]1(C)CCC[C@@]2(C)[C@@H]3CC[C@@]4(C)C[C@]3(CC[C@@H]21)c1cnn(-c2cc(Cl)cc(Cl)c2)c14
29 | > 50 | > 50 | 12.5 | > 50 | CCOC(=O)[C@]1(C)CCC[C@@]2(C)[C@@H]3CC[C@@]4(C)C[C@]3(CC[C@@H]21)c1cnn(-c2cc(C)cc(C)c2)c14

Source: ChEMBL document CHEMBL2401716, “Design and stereoselective synthesis of novel isosteviol-fused pyrazolines and pyrazoles as potential anticancer agents” (Eur J Med Chem, 2013)
